A selection: hits, their analogues and other compounds. The true share with any hit is near 3.5%.
FN deposit inh: fibronectin deposition inhibition; AH1F fibroblasts, Alexa488-fibronectin deposition fluorescence, overnight; inhibition, % at 12.6 µM; 350,000 tested, 0.086% active; AID 743247;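 active = mean inhibition across replicates of 30% or more, regardless of how many single replicates reach that level; inconclusive = mean under 30% yet at least half of replicates reach 30%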;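 also: positive control wells lacked labelled fibronectin entirely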
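Material: AH1F fibroblasts assembling fluorescent fibronectin matrix; amount: 10000 AH1F cells/well; medium: DMEM, 2% serum; reagent: Alexa488-fibronectin, 24 nM final in well; dosing: single compound dose, delivered by pin transfer; incubation: 1 h adhesion, overnight exposure; detection: fluorescence after three HBSS washes, excitation 485 nm, emission 525 nm; measure: fibronectin deposition inhibition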
PGC1a acetyl inh: PGC1a acetylation modulation, inhibitor mode | 350,000 tested, 0.17% active | inhibition, % at 15.6 µM | U2OS PGC1a acetylation, AlphaScreen anti-acetyl-lysine; with virally co-expressed GCN5 acetyltransferase;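 active = every replicate shows inhibition of at least 40%; inconclusive = mean inhibition at least 40% but some replicate below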;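 also: 0% = neutral control wells and 100% = positive control wells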
PglD DTNB: inhibitors of Campylobacter jejuni PglD acetyltransferase | purified PglD enzyme, DTNB colorimetric CoA detection | 360,000 tested, 0.098% active | AID 602405 | inhibition, % at 12.5 µM; in the data active = inhibition above about 16%, passing the limit was not always enough; inconclusive = no clear call, values can overlap the other calls
Ecoli rRNA inh: inhibitors of bacterial rRNA selective over humanized ribosomes; E. coli WT GFP vs humanized-ribosome RFP mutants, fluorescence, 24 h; hits give low values; DMSO median 0, no signal -100; GFP signal change (wild-type ribosome), % (concentration not given with the values); 350,000 tested, 1.6% active;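 active = significant combined selectivity score with lowered wild-type GFP, culture density cut under 30%, mutant RFP and density less affected; inactive = any of these conditions unmet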
HIV Env fusion: HIV envelope-mediated fusion inhibition; inhibition, % at 12.3 µM; HeLa-JRFL Env/CEM21 cell fusion, luciferase; 360,000 tested, 1.1% active; AID 651610;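 active = mean replicate inhibition score of at least 50 and every replicate individually at or above 50; inconclusive = only one of the two criteria met; inactive = mean below 50 and not all replicates reaching 50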;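 also: 0% = plate neutral controls and 100% = maraviroc near 300 nM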
DENV2 CPE rescue: DENV2-induced cell death inhibition; DENV2-infected cells, cytopathic effect rescue, plate reader; CPE inhibition, % at 9.99 µM; 350,000 tested, 1.7% active; AID 651640; in the data active = CPE inhibition above about 20%, passing the limit was not always enough; inconclusive = no clear call, values can overlap the other calls; tested in BHK-21 cells;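 also: 0% = median of neutral control wells and 100% = median of positive control wells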
Starred values were filed as active, the others as inactive; ? = inconclusive; / = not tested or not shown; ! = not confirmed by another sample; [ ] = remark or other dose.

SMILES | FN deposit inh | PGC1a acetyl inh | PglD DTNB | Ecoli rRNA inh | HIV Env fusion | DENV2 CPE rescue
CCCNC(=O)Nc1ccc2c(c1)C(=O)N(C)C[C@H](OC)[C@H](C)CN(C)[C@@H](C)CO2 | 9 | 2 | 0 | 2 | 0[16.7 µM] | 101*
COc1ccc(CSCC(=O)N/N=C/c2ccccc2OCc2ccccc2)cc1 | -12 | 3 | -1 | / | -25 | /
CCCCCCCCOC(=O)C[N+](C)(C)C/C=C(/C)Cl | / | 3 | -7 | -35* | 1 | 9
O=C(C[C@H]1C/C=C\CC[C@H](Cc2ccc(F)cc2)C(=O)O[C@@H](c2ccccc2)CNC1=O)N[C@H](CO)Cc1ccccc1 | 1 | / | 1 | 6 | 19 | 86*
CNC[C@@H]1Oc2cc(C#CCOC)ccc2S(=O)(=O)N([C@H](C)CO)C[C@H]1C | / | 9 | / | 0 | -25[16.7 µM] | /
CNC(=O)C[C@@H]1CC[C@H]2[C@H](COc3ccc(NC(=O)c4cccs4)cc3C(=O)N2C)O1 | -10 | 6 | 2 | -2 | 5[16.7 µM] | 0
COC(=O)c1ccc2nc(Nc3nc4ccc(F)cc4s3)sc2c1 | -6 | -3 | -3 | -1 | 57* | 3
O=S(=O)(c1ccccc1)N1CCN(c2ccnc3cc(Cl)ccc23)CC1 | -7 | 3 | / | -38 | 17 | 1
COC(=O)C1=C(C)N(C)C(=S)N(C)C1c1cccc(Br)c1 (centres undefined) | 1 | -16 | / | -34* | -6 | /
Cc1ccnc(NS(=O)(=O)c2cccc([N+](=O)[O-])c2)c1 | 2 | 1 | 2 | 8 | 15 | 2
CO[C@H]1CN(C)C(=O)c2ccc(NS(=O)(=O)c3ccc(Oc4ccccc4)cc3)cc2OC[C@H](C)NC[C@H]1C | -13 | -4 | 0 | 3 | -6[16.7 µM] | 22*
C[C@@H]1CCCCO[C@@H](CN(C)S(=O)(=O)c2cn(C)cn2)[C@@H](C)CN([C@H](C)CO)C(=O)c2cc(NC(=O)Nc3ccc(F)cc3)ccc2O1 | -1 | -2 | -5 | 2 | -6[16.7 µM] | 11
CCCC(=O)N(Cc1cc(=O)[nH]c2ccccc12)c1cccc(C)c1 | 1 | 7 | 3 | -5 | 16 | 29*
COCC(=O)N1CCCCN2[C@@H](CO)[C@H](c3ccc(C#Cc4ccccc4)cc3)[C@@H]2C1 | / | 3 | -1 | 1 | / | 12
COc1cc(CO)cc(Br)c1OCC(=O)Nc1cccc2ccccc12 | 2 | 2 | 4 | -24* | 13 | 10
Cc1cc(-c2onc(C)c2C(N)=O)no1 | 3 | -1 | / | 3 | 6 | 8
CCC(C)N(CCNC(=O)c1ccc2c(c1)NC(=O)c1ccccc1S2)C1CCCCC1 (centres undefined) | 2 | 2 | -3 | -60 | 79* | 0
COc1ccc(NC(=O)N2CC(=O)N3[C@H](CO)[C@H](c4ccc(Br)cc4)[C@@H]3C2)cc1 | 1 | 12 | / | -2 | / | -12
CCN(C1CCCCC1)S(=O)(=O)c1ccc(C(=O)O)cc1 | -3 | 6 | -6 | / | -6 | /
Cc1ccc(S(=O)(=O)c2ccc([N+](=O)[O-])o2)cc1 | 49* | / | / | -22 | -198 | -4
C=CC(=O)Nc1cccc(Oc2ncnc3[nH]cc(-c4cnc5ccccc5c4)c23)c1 | 9 | 14 | 5 | 0 | 57* | -14
C[C@H](CO)N1C[C@H](C)[C@H](CN(C)C(=O)Nc2ccc(F)cc2)OCCCC[C@H](C)Oc2ccc(NC(=O)Nc3cccc4ccccc34)cc2C1=O | -2 | -9 | 0 | -1 | -25[16.7 µM] | -2
CCc1ccccc1NC(=O)[C@@H]1CCC(=O)N1C1OC(=O)c2ccccc21 (some centres undefined) | / | 3 | 0 | / | / | -6
O=C(C[C@H]1C[C@@H]2c3cc(NC(=O)Nc4ccccc4)ccc3O[C@@H]2[C@@H](CO)O1)NCc1ccccn1 | 0 | 1 | 0 | 4 | -13[16.7 µM] | 2
O=C(Nc1cccc(C(=O)O)c1)/C(=C\c1ccccc1)NC(=O)c1ccco1 | -1 | -3 | -3 | 13 | 54 | 27*
SMILES | FN deposit inh | PGC1a acetyl inh | PglD DTNB | Ecoli rRNA inh | HIV Env fusion | DENV2 CPE rescue
Cc1ccc(OCc2ccc(C(=O)O)o2)c([N+](=O)[O-])c1 | -9 | 6 | -2 | -26* | 4 | 1
Cc1ccc(S(=O)(=O)N(C)C[C@@H]2OCCCC[C@H](C)Oc3ccc(NS(C)(=O)=O)cc3C(=O)N([C@H](C)CO)C[C@@H]2C)cc1 | -7 | -8 | 3 | -2 | -22[16.7 µM] | 57*
CC(C)C[C@@H]1O[C@H](CCc2ccccc2)CC2=C1C(=O)OC(C)(C)O2 | / | / | / | -3 | 14 | -15
O=C(CCl)Nc1ccc(Oc2cnc3ccccc3n2)cc1 | 3 | / | -7 | / | 55* | /
COCC#Cc1ccc([C@@H]2[C@H]3CN(Cc4ccccc4F)CCCCN3[C@H]2CO)cc1 | / | 5 | 3 | 5 | / | 47*
C[C@H]1CN([C@@H](C)CO)C(=O)c2ccccc2-c2ccccc2CO[C@H]1CN(C)Cc1ccccc1C(F)(F)F | 8 | -6 | / | -1 | / | 21*
C[C@H](CO)N1C[C@H](C)[C@@H](CN(C)C(=O)Nc2ccc(C(F)(F)F)cc2)Oc2ncc(-c3cccnc3)cc2C1=O | 3 | 9 | 0 | 4 | -14[16.7 µM] | 30*
CC(=O)N1CC2(C1)[C@H](c1ccc(-c3ccc(C#N)cc3)cc1)[C@H](CO)N2CCC(F)(F)F | / | -1 | / | -7 | / | 33*
CC(C)CC#Cc1ccc([C@@H]2[C@H]3CN(C(=O)Nc4ccccc4)CCCCN3[C@H]2CO)cc1 | -13 | -26 | -5 | -22 | / | 33*
O=S(=O)(c1ccc(F)cc1)c1nc(-c2ccco2)oc1Nc1ccccc1 | 11 | -12 | 2 | -16 | 66* | 1
CC(=O)NC(Cc1ccc(F)c(F)c1)C(=O)NC1CCN(c2c(Cc3ccccc3)c(C)nc3ncnn23)CC1 (centres undefined) | / | -8 | -1 | -6 | 19 | /
CC(C)c1nc2sc3c(NCc4ccco4)ncnc3c2c2c1COC(C)(C)C2 | / | 59* | / | / | / | /
C=CCn1c(-c2cc3cccc(OC)c3o2)n[nH]c1=S | -2 | 4 | / | -23* | 1 | /

Source: PubChem
